This passage reports Activity results from ChEMBL document CHEMBL1157912, “Impact of nature and length of linker incorporated in agonists on toll-like receptor 9-mediated immune responses” (J Med Chem, 2010).

Experiment [1] deals with T1, Toll-like receptor 9 (Mus musculus) (UniProt Q9EQU3).
T1 sequence (whole entry): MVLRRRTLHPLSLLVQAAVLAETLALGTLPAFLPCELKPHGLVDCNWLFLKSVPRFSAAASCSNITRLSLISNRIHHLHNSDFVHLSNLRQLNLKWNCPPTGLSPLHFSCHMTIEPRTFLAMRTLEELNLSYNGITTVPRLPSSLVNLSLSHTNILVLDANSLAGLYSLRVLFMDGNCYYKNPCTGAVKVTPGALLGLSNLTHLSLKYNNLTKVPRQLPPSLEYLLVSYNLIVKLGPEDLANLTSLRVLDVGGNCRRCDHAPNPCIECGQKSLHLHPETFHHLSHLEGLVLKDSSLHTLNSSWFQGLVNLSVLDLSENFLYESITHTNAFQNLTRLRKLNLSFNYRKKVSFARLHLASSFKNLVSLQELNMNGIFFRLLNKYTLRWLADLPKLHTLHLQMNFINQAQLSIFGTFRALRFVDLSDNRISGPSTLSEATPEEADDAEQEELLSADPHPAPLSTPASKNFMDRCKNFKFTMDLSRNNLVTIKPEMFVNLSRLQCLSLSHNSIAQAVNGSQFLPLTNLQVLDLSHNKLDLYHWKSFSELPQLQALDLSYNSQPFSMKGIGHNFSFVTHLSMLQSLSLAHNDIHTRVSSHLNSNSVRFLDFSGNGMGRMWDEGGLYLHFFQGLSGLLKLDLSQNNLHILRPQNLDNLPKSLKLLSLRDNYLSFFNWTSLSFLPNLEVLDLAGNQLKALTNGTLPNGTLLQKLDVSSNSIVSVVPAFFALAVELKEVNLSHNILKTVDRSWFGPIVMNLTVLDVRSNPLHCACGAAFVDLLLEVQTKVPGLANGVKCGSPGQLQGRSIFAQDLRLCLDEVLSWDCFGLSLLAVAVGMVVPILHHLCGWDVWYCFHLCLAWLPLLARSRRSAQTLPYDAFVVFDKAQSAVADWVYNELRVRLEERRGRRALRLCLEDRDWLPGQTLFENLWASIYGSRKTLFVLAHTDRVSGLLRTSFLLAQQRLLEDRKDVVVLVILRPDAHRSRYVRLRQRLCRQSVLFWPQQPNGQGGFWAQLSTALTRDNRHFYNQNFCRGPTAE
In words: Activation of mouse TLR9 expressed in HEK293 cells assessed as induction of NF-kappaB activity after 18 hrs by SEAP assay. Type of experiment: cell-based. A digest of the protocol: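 HEK293 cells stably expressing mouse TLR9 were grown in DMEM with 10% heat-inactivated FBS. At 80% confluence they were transiently transfected with a SEAP reporter plasmid (100 ng/well, lipofectamine) for 6 h. Medium was then replaced and agonists were added for 18 h. Supernatant SEAP was read with QuantiBlue substrate at 620-645 nm. Results are expressed as fold NF-κB activity over PBS control.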

The target of experiment [2] is T1, Toll-like receptor 9 (Mus musculus). In words: Induction of TLR9-mediated IL12 production in C57BL/6 mouse spleen cells after 24 hrs by ELISA. Type of experiment: cell-based. The gist of the method: (§1)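 C57BL/6 mouse spleen cells were cultured with agonists at 0.1, 0.3, 1, 3 and 10 μg/mL for 24 h. Secreted IL-12 and IL-6 in the supernatants were measured by ELISA. Values are averages of triplicate wells from one representative of at least two independent experiments.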
A general note: An ELISA detects its analyte on a solid surface through an enzyme-linked reagent.

Experiment [3] has the same target. In words: Induction of TLR9-mediated IL6 production in C57BL/6 mouse spleen cells after 24 hrs by ELISA. Type of experiment: cell-based. The gist of the method: as §1
The target in experiment [4] is T2, Toll-like receptor 9 (Homo sapiens) (UniProt Q9NR96).
T2 sequence (whole entry): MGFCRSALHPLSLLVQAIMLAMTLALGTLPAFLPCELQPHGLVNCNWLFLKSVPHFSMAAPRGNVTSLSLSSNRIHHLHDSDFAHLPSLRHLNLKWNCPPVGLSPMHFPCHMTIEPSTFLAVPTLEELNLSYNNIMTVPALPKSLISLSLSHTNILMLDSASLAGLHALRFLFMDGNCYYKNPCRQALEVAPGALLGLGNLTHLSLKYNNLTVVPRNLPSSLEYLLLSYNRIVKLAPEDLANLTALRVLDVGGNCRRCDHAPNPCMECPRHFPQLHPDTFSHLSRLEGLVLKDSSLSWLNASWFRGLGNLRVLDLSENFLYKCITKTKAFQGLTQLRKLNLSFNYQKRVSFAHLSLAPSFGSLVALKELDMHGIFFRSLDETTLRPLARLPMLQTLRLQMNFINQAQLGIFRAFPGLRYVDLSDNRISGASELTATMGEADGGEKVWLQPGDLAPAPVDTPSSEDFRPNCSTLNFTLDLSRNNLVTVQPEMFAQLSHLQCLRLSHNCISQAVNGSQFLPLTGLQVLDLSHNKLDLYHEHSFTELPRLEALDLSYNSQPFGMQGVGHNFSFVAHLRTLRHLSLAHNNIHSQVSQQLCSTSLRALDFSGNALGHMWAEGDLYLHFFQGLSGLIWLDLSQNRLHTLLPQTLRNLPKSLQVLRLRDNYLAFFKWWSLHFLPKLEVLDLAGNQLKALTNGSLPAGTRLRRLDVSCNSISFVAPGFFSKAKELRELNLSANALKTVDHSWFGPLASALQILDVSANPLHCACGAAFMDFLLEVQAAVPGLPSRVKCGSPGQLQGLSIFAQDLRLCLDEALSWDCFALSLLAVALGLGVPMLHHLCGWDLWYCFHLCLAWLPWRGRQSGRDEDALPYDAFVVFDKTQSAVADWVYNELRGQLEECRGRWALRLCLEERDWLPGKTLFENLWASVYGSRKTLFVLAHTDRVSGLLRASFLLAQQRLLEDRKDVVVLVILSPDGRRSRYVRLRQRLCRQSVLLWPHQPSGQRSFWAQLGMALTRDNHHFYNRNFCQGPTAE
In words: Induction of TLR9-mediated immune stimulation in human PBMC assessed as IL12 production at 2 ug/ml after 24 hrs by luminex multiplex assay (RVb = 0.00 ng/ml).

Experiment [5] addresses T2, Toll-like receptor 9 (Homo sapiens). In words: Induction of TLR9-mediated immune stimulation in human PBMC assessed as MIP1alpha production at 10 ug/ml after 24 hrs by luminex multiplex assay (RVb = 0.01 ng/ml).
Experiment [6] has the same target. In words: Induction of TLR9-mediated immune stimulation in human PBMC assessed as MIP1beta production at 2 ug/ml after 24 hrs by luminex multiplex assay (RVb = 0.03 +/- 0.02 ng/ml).
The target is the same in experiment [7]. In words: Induction of TLR9-mediated immune stimulation in human PBMC assessed as IP10 production at 10 ug/ml after 24 hrs by luminex multiplex assay (RVb = 0.00 ng/ml).
Experiment [8] shares this target. In words: Induction of TLR9-mediated immune stimulation in human PBMC assessed as RANTES production at 2 ug/ml after 24 hrs by luminex multiplex assay (RVb = 0.05 +/- 0.04 ng/ml).
Experiment [9] has the same target. In words: Induction of TLR9-mediated immune stimulation in human PBMC assessed as RANTES production at 10 ug/ml after 24 hrs by luminex multiplex assay (RVb = 0.05 +/- 0.04 ng/ml).

With `Cc1cn([C@H]2C[C@H](OCCOCCOCCOCCOCCOCCOP(=O)(S)O[C@H]3C[C@H](n4cc(C)c(=O)[nH]c4=O)O[C@@H]3COP(=O)(S)O[C@H]3[C@@H](O)[C@H](n4ccc(N)nc4=O)O[C@@H]3COP(=O)(S)O[C@H]3C[C@H](n4cc(C)c(=O)[nH]c4=O)O[C@@H]3COP(=O)(S)O[C@H]3C[C@H](n4cc(C)c(=O)[nH]c4=O)O[C@@H]3COP(=O)(S)O[C@H]3C[C@H](n4ccc5c(=O)[nH]c(N)nc54)O[C@@H]3COP(=O)(S)O[C@H]3[C@@H](O)[C@H](n4ccc(N)nc4=O)O[C@@H]3COP(=O)(S)O[C@H]3C[C@H](n4cc(C)c(=O)[nH]c4=O)O[C@@H]3COP(=O)(S)O[C@H]3[C@@H](O)[C@H](n4cnc5c(=O)[nH]c(N)nc54)O[C@@H]3COP(=O)(S)O[C@H]3C[C@H](n4cc(C)c(=O)[nH]c4=O)O[C@@H]3COP(=O)(S)O[C@H]3[C@@H](O)[C@H](n4ccc(N)nc4=O)O[C@@H]3COP(=O)(S)O[C@H]3C[C@H](n4cc(C)c(=O)[nH]c4=O)O[C@@H]3CO)[C@@H](COP(=O)(S)O[C@H]3[C@@H](O)[C@H](n4ccc(N)nc4=O)O[C@@H]3COP(=O)(S)O[C@H]3C[C@H](n4cc(C)c(=O)[nH]c4=O)O[C@@H]3COP(=O)(S)O[C@H]3C[C@H](n4cc(C)c(=O)[nH]c4=O)O[C@@H]3COP(=O)(S)O[C@H]3C[C@H](n4ccc5c(=O)[nH]c(N)nc54)O[C@@H]3COP(=O)(S)O[C@H]3[C@@H](O)[C@H](n4ccc(N)nc4=O)O[C@@H]3COP(=O)(S)O[C@H]3C[C@H](n4cc(C)c(=O)[nH]c4=O)O[C@@H]3COP(=O)(S)O[C@H]3[C@@H](O)[C@H](n4cnc5c(=O)[nH]c(N)nc54)O[C@@H]3COP(=O)(S)O[C@H]3C[C@H](n4cc(C)c(=O)[nH]c4=O)O[C@@H]3COP(=O)(S)O[C@H]3[C@@H](O)[C@H](n4ccc(N)nc4=O)O[C@@H]3COP(=O)(S)O[C@H]3C[C@H](n4cc(C)c(=O)[nH]c4=O)O[C@@H]3CO)O2)c(=O)[nH]c1=O` (stereo partly drawn), the Activity result is “Dose-dependent effect” in experiment [1]; “Dose-dependent effect” in [2]; “Dose-dependent effect” in experiment [3]; 0.12 ng/mL in experiment [4]; 0.27 ng/mL in [5]; 0.11 ng/mL in [6]. Besides, the Activity was 0.04 ng/mL in [7], 1.57 ng/mL in experiment [8] and 1.32 ng/mL in experiment [9].

With `Cc1cn([C@H]2C[C@H](OCC[C@H](O)COP(=O)(S)O[C@H]3C[C@H](n4cc(C)c(=O)[nH]c4=O)O[C@@H]3COP(=O)(S)O[C@H]3[C@@H](O)[C@H](n4ccc(N)nc4=O)O[C@@H]3COP(=O)(S)O[C@H]3C[C@H](n4cc(C)c(=O)[nH]c4=O)O[C@@H]3COP(=O)(S)O[C@H]3C[C@H](n4cc(C)c(=O)[nH]c4=O)O[C@@H]3COP(=O)(S)O[C@H]3C[C@H](n4ccc5c(=O)[nH]c(N)nc54)O[C@@H]3COP(=O)(S)O[C@H]3[C@@H](O)[C@H](n4ccc(N)nc4=O)O[C@@H]3COP(=O)(S)O[C@H]3C[C@H](n4cc(C)c(=O)[nH]c4=O)O[C@@H]3COP(=O)(S)O[C@H]3[C@@H](O)[C@H](n4cnc5c(=O)[nH]c(N)nc54)O[C@@H]3COP(=O)(S)O[C@H]3C[C@H](n4cc(C)c(=O)[nH]c4=O)O[C@@H]3COP(=O)(S)O[C@H]3[C@@H](O)[C@H](n4ccc(N)nc4=O)O[C@@H]3COP(=O)(S)O[C@H]3C[C@H](n4cc(C)c(=O)[nH]c4=O)O[C@@H]3CO)[C@@H](COP(=O)(S)O[C@H]3[C@@H](O)[C@H](n4ccc(N)nc4=O)O[C@@H]3COP(=O)(S)O[C@H]3C[C@H](n4cc(C)c(=O)[nH]c4=O)O[C@@H]3COP(=O)(S)O[C@H]3C[C@H](n4cc(C)c(=O)[nH]c4=O)O[C@@H]3COP(=O)(S)O[C@H]3C[C@H](n4ccc5c(=O)[nH]c(N)nc54)O[C@@H]3COP(=O)(S)O[C@H]3[C@@H](O)[C@H](n4ccc(N)nc4=O)O[C@@H]3COP(=O)(S)O[C@H]3C[C@H](n4cc(C)c(=O)[nH]c4=O)O[C@@H]3COP(=O)(S)O[C@H]3[C@@H](O)[C@H](n4cnc5c(=O)[nH]c(N)nc54)O[C@@H]3COP(=O)(S)O[C@H]3C[C@H](n4cc(C)c(=O)[nH]c4=O)O[C@@H]3COP(=O)(S)O[C@H]3[C@@H](O)[C@H](n4ccc(N)nc4=O)O[C@@H]3COP(=O)(S)O[C@H]3C[C@H](n4cc(C)c(=O)[nH]c4=O)O[C@@H]3CO)O2)c(=O)[nH]c1=O` (stereo partly drawn), the Activity entry in experiment [1] was “Dose-dependent effect”; in experiment [2] it was “Dose-dependent effect”; in experiment [3], “Dose-dependent effect”; in experiment [4] it was 0.16 ng/mL; in experiment [5], 0.32 ng/mL; in [6], 0.81 ng/mL. For the same compound, the Activity amounted to 0.99 ng/mL in [7], 0.69 ng/mL in [8] and 0.98 ng/mL in experiment [9].
